Data reported in ChEMBL document CHEMBL4808198, “Synthesis, bioevaluation and docking studies of new imidamide derivatives as nitric oxide synthase inhibitors” (Bioorg Med Chem, 2021).

What was measured:
Nitric oxide synthase 1 [1] = target: T1, Nitric oxide synthase 1 (Homo sapiens, UniProt P29475); assay: Inhibition of human recombinant nNOS expressed in Escherichia coli assessed as reduction in L-[3H]-citrulline level using L-[3H]-arginine as substrate at 1 mM incubated for 30 mins by liquid scintillation method relative to control
T1 sequence (P29475 whole entry): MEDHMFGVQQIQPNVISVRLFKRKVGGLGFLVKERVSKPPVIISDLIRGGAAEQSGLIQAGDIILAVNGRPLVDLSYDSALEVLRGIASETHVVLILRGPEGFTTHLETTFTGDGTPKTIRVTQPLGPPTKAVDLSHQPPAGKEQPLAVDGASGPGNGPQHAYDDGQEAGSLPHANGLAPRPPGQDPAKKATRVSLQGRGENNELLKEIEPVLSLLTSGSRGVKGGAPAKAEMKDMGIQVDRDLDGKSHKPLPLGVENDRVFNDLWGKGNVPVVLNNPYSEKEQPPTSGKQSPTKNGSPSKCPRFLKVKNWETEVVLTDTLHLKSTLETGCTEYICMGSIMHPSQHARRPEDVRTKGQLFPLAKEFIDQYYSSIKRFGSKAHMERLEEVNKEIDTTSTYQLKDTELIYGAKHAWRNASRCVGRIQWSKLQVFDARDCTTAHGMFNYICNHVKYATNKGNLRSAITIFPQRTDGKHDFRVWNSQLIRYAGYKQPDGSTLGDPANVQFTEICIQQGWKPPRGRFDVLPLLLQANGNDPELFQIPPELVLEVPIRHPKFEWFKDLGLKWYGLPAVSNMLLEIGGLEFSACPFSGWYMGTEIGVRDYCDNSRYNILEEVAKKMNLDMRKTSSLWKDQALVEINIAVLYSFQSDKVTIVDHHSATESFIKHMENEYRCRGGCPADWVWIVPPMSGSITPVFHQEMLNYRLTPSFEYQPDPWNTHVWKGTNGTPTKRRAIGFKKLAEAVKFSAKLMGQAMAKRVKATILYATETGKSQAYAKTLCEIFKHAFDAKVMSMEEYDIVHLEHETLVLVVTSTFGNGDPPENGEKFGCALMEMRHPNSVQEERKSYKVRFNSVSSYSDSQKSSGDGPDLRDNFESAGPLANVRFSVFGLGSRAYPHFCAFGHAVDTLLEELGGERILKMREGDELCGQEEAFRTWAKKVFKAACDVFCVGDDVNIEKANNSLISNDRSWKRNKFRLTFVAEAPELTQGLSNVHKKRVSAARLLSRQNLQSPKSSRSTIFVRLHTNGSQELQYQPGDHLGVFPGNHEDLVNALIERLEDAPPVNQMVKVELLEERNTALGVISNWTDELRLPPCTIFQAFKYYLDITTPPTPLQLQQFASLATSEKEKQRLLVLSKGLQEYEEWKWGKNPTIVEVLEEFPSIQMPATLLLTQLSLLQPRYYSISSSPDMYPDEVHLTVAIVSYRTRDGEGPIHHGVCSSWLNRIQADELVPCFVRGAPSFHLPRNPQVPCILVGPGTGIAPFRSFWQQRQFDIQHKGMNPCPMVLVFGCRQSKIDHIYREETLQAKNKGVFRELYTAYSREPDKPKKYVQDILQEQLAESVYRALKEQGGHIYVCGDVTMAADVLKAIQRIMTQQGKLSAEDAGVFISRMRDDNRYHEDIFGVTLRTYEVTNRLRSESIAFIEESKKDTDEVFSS

[2] = target: T2, Nitric oxide synthase, inducible (Homo sapiens, UniProt P35228); assay: Inhibition of N-terminal His-tagged human recombinant iNOS expressed in Escherichia coli assessed as reduction in L-[3H]-citrulline level using L-[3H]-arginine as substrate at 1 mM incubated for 30 mins by liquid scintillation method relative to control
T2 sequence (P35228 whole entry): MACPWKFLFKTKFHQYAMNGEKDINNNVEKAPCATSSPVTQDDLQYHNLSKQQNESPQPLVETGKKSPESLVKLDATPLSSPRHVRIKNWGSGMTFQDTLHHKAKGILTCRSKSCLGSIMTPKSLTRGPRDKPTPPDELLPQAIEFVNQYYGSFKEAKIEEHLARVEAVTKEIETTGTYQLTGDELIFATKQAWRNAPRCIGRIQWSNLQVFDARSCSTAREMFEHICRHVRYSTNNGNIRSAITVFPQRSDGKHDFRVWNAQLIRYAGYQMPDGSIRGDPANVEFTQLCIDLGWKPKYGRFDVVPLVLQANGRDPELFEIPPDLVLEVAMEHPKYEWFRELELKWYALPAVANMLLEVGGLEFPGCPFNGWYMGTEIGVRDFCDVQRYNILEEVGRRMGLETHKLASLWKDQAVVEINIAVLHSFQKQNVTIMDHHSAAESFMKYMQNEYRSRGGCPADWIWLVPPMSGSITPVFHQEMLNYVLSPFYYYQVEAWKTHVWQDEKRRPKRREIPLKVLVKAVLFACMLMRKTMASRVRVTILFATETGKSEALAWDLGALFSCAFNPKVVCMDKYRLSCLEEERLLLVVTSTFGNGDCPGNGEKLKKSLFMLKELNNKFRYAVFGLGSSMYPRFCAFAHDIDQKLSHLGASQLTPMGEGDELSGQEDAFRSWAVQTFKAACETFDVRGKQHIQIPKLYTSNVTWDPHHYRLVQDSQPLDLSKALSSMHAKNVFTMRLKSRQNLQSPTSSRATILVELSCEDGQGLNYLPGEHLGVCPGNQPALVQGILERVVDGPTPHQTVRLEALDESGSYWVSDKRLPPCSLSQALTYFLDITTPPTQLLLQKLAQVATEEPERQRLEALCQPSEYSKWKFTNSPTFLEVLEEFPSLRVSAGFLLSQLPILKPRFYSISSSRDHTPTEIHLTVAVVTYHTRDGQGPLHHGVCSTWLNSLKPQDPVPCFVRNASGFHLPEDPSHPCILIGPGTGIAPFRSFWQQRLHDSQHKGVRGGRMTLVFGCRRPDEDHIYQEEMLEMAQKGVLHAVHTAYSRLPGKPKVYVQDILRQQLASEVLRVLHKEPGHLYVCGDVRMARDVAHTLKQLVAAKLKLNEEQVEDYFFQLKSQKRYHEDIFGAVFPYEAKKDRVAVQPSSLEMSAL

[3] = target: T2, Nitric oxide synthase, inducible; assay: Inhibition of N-terminal His-tagged human recombinant iNOS expressed in Escherichia coli assessed as reduction in L-[3H]-citrulline level using L-[3H]-arginine as substrate incubated for 30 min by scintillation counting
Nitric oxide synthase 1 [4] = target: T1, Nitric oxide synthase 1; assay: Inhibition of human recombinant nNOS expressed in Escherichia coli assessed as reduction in L-[3H]-citrulline level using L-[3H]-arginine as substrate incubated for 30 min by scintillation counting
HUVEC = assay: Cytotoxicity against HUVEC assessed as reduction in cell viability at 10 to 100 uM measured after 30 mins by MTT assay; type: cell-based; conditions: human, 0.5 h, 500 µM, in the assay text read “10 to 500 uM” for “10 to 100 uM”
How it was run: (§1)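 HUVECs seeded at 1x10⁴ cells/well, grown 24 h at 37 °C, switched to serum-free medium for at least 2 h, then exposed to serial dilutions (10 - 500 µM) for 30 min. MTT added for 3 h at 37 °C, formazan dissolved in DMSO, absorbance read at 570 nm minus 630 nm background. Viability given as % of untreated cells. At least three independent runs in triplicate.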

[5] = Cytotoxicity against HUVEC assessed as reduction in cell viability at 500 uM measured after 30 mins by MTT assay relative to control; type: cell-based; conditions: human, HUVEC cells, read-out: INH; how it was run: as §1
Nitric oxide synthase 3 [6] = target: T3, Nitric oxide synthase 3 (Rattus norvegicus, UniProt Q62600); assay: Inhibition of eNOS in Wistar rat endothelium-intact thoracic aortic rings assessed as inhibition of acetylcholine-evoked relaxation at 100 uM pretreated with compound for 30 mins followed by norepinephrine addition and later incubated with acetylcholine; type: tissue-based, Thoracic aorta; conditions: 0.5 h
T3 sequence (Q62600 whole entry): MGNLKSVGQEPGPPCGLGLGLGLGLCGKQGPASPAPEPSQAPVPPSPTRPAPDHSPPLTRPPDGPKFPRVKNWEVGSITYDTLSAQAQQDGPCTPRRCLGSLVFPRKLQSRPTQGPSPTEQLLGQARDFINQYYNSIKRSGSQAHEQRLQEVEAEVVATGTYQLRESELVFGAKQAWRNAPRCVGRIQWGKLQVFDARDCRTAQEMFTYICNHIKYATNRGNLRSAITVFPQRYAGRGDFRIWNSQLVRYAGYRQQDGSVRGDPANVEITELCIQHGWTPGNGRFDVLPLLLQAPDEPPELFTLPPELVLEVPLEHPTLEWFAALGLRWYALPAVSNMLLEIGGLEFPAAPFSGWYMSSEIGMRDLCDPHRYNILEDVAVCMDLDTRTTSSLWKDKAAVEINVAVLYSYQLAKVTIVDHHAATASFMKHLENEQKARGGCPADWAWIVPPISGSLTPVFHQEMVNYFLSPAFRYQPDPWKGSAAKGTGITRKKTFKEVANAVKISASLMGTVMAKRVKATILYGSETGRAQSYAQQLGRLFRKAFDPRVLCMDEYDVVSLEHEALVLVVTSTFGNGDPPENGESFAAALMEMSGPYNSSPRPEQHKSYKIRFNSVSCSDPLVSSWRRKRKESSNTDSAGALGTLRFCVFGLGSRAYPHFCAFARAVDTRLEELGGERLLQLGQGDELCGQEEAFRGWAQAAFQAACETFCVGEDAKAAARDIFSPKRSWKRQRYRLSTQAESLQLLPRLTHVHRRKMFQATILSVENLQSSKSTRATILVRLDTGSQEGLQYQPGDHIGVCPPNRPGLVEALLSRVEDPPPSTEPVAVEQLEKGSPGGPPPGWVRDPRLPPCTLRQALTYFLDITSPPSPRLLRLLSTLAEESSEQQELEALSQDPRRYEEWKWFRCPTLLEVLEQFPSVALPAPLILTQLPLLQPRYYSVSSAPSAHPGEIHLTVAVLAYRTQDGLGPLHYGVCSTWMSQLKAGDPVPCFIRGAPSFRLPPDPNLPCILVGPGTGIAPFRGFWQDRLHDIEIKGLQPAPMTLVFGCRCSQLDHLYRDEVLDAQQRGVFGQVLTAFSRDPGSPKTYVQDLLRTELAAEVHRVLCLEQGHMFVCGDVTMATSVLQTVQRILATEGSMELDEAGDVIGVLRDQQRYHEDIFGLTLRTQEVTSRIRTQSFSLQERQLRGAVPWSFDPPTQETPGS
How it was run: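 Descending thoracic aortic rings with endothelium were held in Krebs solution at 37 °C, gassed with 95% O2/5% CO2, at 2 g resting tension, with isometric force recorded. Rings were incubated 30 min with test agent or DMSO vehicle (1/10⁶), then contracted with 1 µM norepinephrine. At plateau, acetylcholine was added cumulatively. Relaxation is given as % of norepinephrine contraction; n = rings from different rats; two-way ANOVA with Dunnett.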

Nitric oxide synthase 3 [7] = target: T3, Nitric oxide synthase 3; assay: Inhibition of eNOS in Wistar rat endothelium-intact thoracic aortic rings assessed as inhibition of acetylcholine-evoked relaxation at 20 uM pretreated with compound for 30 mins followed by norepinephrine addition and later incubated with acetylcholine; type: tissue-based, Thoracic aorta; conditions: 0.5 h
How it was run: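 Rat descending thoracic aortic rings with endothelium, in Krebs at 37 °C gassed with 95% O₂/5% CO₂, 2 g resting tension, isometric recording. Incubated 30 min with compound (20 µM), L-NAME (100 µM) or DMSO vehicle (1/10⁶), contracted with 1 µM norepinephrine, then cumulative acetylcholine. Relaxation given as % of norepinephrine contraction. Two-way ANOVA with Dunnett's test.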

Row | inhibition (Nitric oxide synthase 1 [1]) | inhibition [2] | IC50 [3] | IC50 (Nitric oxide synthase 1 [4]) | inhibition (INH) (Nitric oxide synthase 3 [7]) | Structure (SMILES) | Activity (HUVEC) | cytotoxicity at 0.5 h, 500 µM [5] | inhibition (INH) (Nitric oxide synthase 3 [6])
1 | 19.9% | 99.1% | 25.6 µM | > 1000 µM | – | CC(=N)NCCC(=O)c1cc(Cl)ccc1N | Non-Toxic | 20% | –
2 | 88.8% | 22.2% | > 1000 µM | 325 µM | – | CC(=N)NCCC(=O)c1ccccc1N | – | – | –
3 | 89.2% | 97.6% | 59.7 µM | 223 µM | – | COc1ccc(N)c(C(=O)CCNC(C)=N)c1 | – | – | –
4 | 66.1% | 49.1% | – | – | – | CC(=N)NCCC(O)c1cc(Cl)ccc1N (stereo not given) | – | – | –
5 | – | – | 100 µM | > 1000 µM | – | CCNC(=O)NCCC(=O)c1cc(Cl)ccc1N | – | – | –
6 | 86.4% | 75.1% | – | – | – | COc1ccc(N)c(C(=O)CCNC(=N)c2ccc(Cl)cc2)c1 | – | – | –

More lines, now with the values behind:

Row | Structure (SMILES) | inhibition (Nitric oxide synthase 1 [1]) | inhibition [2] | IC50 [3] | IC50 (Nitric oxide synthase 1 [4]) | inhibition (INH) (Nitric oxide synthase 3 [7]) | Activity (HUVEC) | cytotoxicity at 0.5 h, 500 µM [5] | inhibition (INH) (Nitric oxide synthase 3 [6])
7 | N=C(NCCC(=O)c1ccccc1N)c1ccc(C(F)(F)F)cc1 | 56% | 68.6% | – | – | – | – | – | –
8 | COC(=O)[C@@H](N)CCCNC(=N)N[N+](=O)[O-] [L-NAME] | – | – | – | – | – | – | – | Active
9 | CNC(=S)NCCC(O)c1cc(OC)ccc1N (stereo not given) | – | – | 180 µM | 130 µM | – | – | – | –
10 | COc1ccc(N)c(C(O)CCNC(=N)c2ccccc2)c1 (stereo not given) | 7.18% | 95.9% | 22.5 µM | > 1000 µM | – | Non-Toxic | 20% | –
11 | COc1ccc(N)c(C(O)CCNC(=N)c2ccc(C(F)(F)F)cc2)c1 (stereo not given) | 12.5% | 99.6% | 20 µM | > 1000 µM | Not Active | Non-Toxic | 20% | –
12 | COc1ccc(N)c(C(=O)CCNC(=N)c2ccccc2)c1 | 85.9% | 94.7% | 45.2 µM | 194 µM | – | Non-Toxic | 20% | –
13 | N=C(NCCC(O)c1ccccc1N)c1ccc(C(F)(F)F)cc1 (stereo not given) | 36.5% | 60.5% | – | – | – | – | – | –
14 | N=C(NCCC(O)c1ccccc1N)c1ccc(Cl)cc1 (stereo not given) | 31.6% | 73.2% | – | – | – | – | – | –
15 | CC(=N)NCCC(O)c1ccccc1N (stereo not given) | 28.3% | 16.2% | – | – | – | – | – | –
16 | N=C(NCCC(=O)c1ccccc1N)c1ccccc1 | 66.5% | 35.6% | – | – | – | – | – | –
17 | N=C(NCCC(=O)c1ccccc1N)c1ccc(Cl)cc1 | 37.4% | 33.4% | – | – | – | – | – | –
18 | N=C(NCCC(O)c1ccccc1N)c1ccccc1 (stereo not given) | 23.2% | 64.1% | – | – | – | – | – | –
19 | COc1ccc(N)c(C(O)CCNC(C)=N)c1 (stereo not given) | 19% | 57.4% | – | – | – | – | – | –
20 | COc1ccc(N)c(C(O)CCNC(=N)c2ccc(Cl)cc2)c1 (stereo not given) | 58.5% | 81% | – | – | – | – | – | –
